Sampled rows, rich in hits. Any-hit rate of the full collection: about 1.3%.
Casp6 inh: caspase-6 (human) enzyme inhibition; inhibition, % at 12.5 µM; purified caspase-6, Z-VEID-R110 cleavage fluorescence; 350,000 tested, 0.53% active; P55212;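 active means mean inhibition across replicates at least about 35%, with every replicate also reaching that limit, limit read from the data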
Target sequence (P55212 24-179 limits assumed): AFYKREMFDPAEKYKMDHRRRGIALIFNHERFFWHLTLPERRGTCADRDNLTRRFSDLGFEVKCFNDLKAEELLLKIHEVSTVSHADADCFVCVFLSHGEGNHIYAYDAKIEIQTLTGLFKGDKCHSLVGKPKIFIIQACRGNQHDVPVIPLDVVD
Target sequence (P55212 194-293 limits assumed): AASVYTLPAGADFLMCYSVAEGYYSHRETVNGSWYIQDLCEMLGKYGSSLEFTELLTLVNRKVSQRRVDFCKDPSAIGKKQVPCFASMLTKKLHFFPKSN
LEDGF integ inh: blocks HIV-1 LEDGF/p75-dependent DNA integration; TR-FRET IN-LEDGF/p75 DNA integration, Eu/Cy5; inhibition, % at 3.7 µM; 370,000 tested, 0.64% active;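 active means inhibition above the screen-wide mean plus 3 SD, cut at about 13% in these data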;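 further: signal is the Cy5 over europium emission ratio at 671 and 618 nm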
ARFGAP1 inhibitor: rat ARFGAP1 inhibition | Q62848 | Arfgap1-stimulated ARF1 GTP hydrolysis, GDP FP detection | inhibition, % at 16.5 µM | 360,000 tested, 0.26% active | AID 651572;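 active means inhibition above a per-plate limit, mean inhibition of low control wells plus 3 SD, cut at about 25% in these data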
Target sequence (Q62848 1-136 limits assumed): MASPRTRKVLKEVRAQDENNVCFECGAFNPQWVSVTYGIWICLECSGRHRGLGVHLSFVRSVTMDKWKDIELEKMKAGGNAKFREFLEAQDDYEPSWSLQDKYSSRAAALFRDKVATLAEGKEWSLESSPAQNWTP
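Assay system: Rat Arfgap1 GAP domain (His6, aa 1-136), purified enzyme | Buffer or medium: HEPES 25 mM pH 7.5, NaCl 150 mM, MgCl2, DTT | Schedule: GTP hydrolysis reaction 2 h at 25 °C | Signal: FP of antibody-bound GDP Alexa 633 tracer, ex 620/em 688 nm | Measure: Percent inhibition of Arfgap1-stimulated GTP hydrolysis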
ASAP1 inh: inhibitors of human ASAP1 ArfGAP activity | 360,000 tested, 0.19% active | AID 624377 | Q9ULH1 | inhibition, % at 16.5 µM | ASAP1-stimulated ARF1 GTP hydrolysis, GDP FP detection; in the data active means inhibition above about 25%
TDP2 absorb: TDP2 (human) inhibition, absorbance primary screen; 370,000 tested, 0.34% active; AID 720702; O95551; recombinant TDP2, T5PNP hydrolysis, p-nitrophenol absorbance 415 nm; inhibition, % at 12.8 µM;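 active means inhibition above the mean of all tested compounds plus 3 SD, set per campaign, cut at about 25% in these data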
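Incubation: 2 h at 37 °C; Test system: recombinant human TDP2; Quantity: enzyme 120 nM; Read-out basis: percent inhibition; Medium: 50 mM Tris-HCl pH 7.5 with Mg2+, KCl, DTT, BSA; Repeats: single replicate; Compound: 12.8 µM single point, 1% DMSO; Signal: epi absorbance; Reagent: 5 mM T5PNP chromogenic substrate; Benchmarks: no-enzyme high, DMSO-plus-enzyme low.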
IN multimer act: counter-screen for LEDGF/p75 integration inhibitors: HIV-1 integrase multimerization activators. shares compounds with LEDGF integ inh. TR-FRET HIV-1 integrase multimerization, biochemical. activation, % at 7.7 µM. 2,000 tested, 17% active. AID 1053131; in the data active means activation above about 8.9%
TRFRET interf: optically interferes with TR-FRET readout in LEDGF counter-screen | shares compounds with LEDGF integ inh | inhibition, % at 7.7 µM | TR-FRET optical interference counterscreen, HIV-1 IN multimerization | 2,000 tested, under 10 active;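 active means inhibition above the mean over all tested compounds plus 3 SD, which no compound reached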
LEDGF integ conf: LEDGF/p75-dependent HIV-1 integration inhibition, confirmation. shares compounds with LEDGF integ inh. TR-FRET LEDGF/p75-dependent HIV-1 integration, biochemical. inhibition, % at 3.7 µM. 2,000 tested, 36% active; in the data active means inhibition above about 14%
Numbers stand for hits; n = inactive; x = not tested or not shown.

SMILES	Casp6 inh	LEDGF integ inh	ARFGAP1 inhibitor	ASAP1 inh	TDP2 absorb	IN multimer act	TRFRET interf	LEDGF integ conf
COC1=C(NCc2ccc3c(c2)OCO3)C(=O)C(OC)=C(NCc2ccc3c(c2)OCO3)C1=O	n	13	n	n	n	n	n	n
O=S1(=O)N[C@H](Cc2ccccc2)COc2cccc(N3CCCCC3)c21	n	39	n	n	n	n	n	n
C[C@@H]1NS(=O)(=O)c2cccc(Cl)c2O[C@@H]1c1ccccc1	n	n	n	n	n	x	x	x
O=C(CSc1nnc(COc2ccccc2F)n1-c1ccccc1)NCc1ccco1	x	n	n	n	n	x	x	x
O=C1CCCCC1(c1ccccc1)c1ccccc1	n	n	n	n	n	x	x	x
Cn1c(SCC(=O)NC(=O)NCc2ccco2)nnc1-c1ccccc1	x	22	n	n	n	n	n	n
Cc1ccc2c(c1)cc(CN(Cc1cccnc1)C(=O)c1ccccc1)c1nnnn12	n	n	n	n	n	x	x	x
CCOC(=O)[C@]12CCC=C1N(Cc1ccco1)C(=O)[C@H](CC(=O)NCCCN1CCCC1=O)C2	n	n	n	n	n	x	x	x
NC(=O)C1(c2ccccc2)CCC(=O)N1c1ccccc1 (stereo unspecified)	n	35	n	n	n	n	n	n
Cc1ccc2nc(SCC(=O)NC3CCCC3)nc(=O)n2c1	n	n	n	n	n	x	x	x
Cc1ccc(C(C)C)c(OCc2ccc(C(=O)N/N=C/c3ccc(C(=O)O)cc3)cc2)c1	n	n	n	n	n	x	x	x
N#CC1=C2SCN(Cc3ccco3)CN2C(=O)CC1c1cccc2ccccc12 (stereo unspecified)	x	55	n	n	n	n	n	n
CCCc1cc(=O)[nH]c(SCC(=O)NC(=O)OCC)n1	x	25	n	n	n	n	n	n
COc1ccccc1Nc1nc(N)nc(CN2CCN(c3ccccc3F)CC2)n1	x	n	n	n	n	x	x	x
CCCCNC(=O)N1CCN(c2ccnc3cc(Cl)ccc23)CC1	n	x	x	x	x	x	x	x
CCc1ccccc1NC(=O)[C@@H]1CCC(=O)N1C1OC(=O)c2ccccc21 (stereo partly specified)	n	n	n	n	n	x	x	x
CC(=O)c1ccc(NC(=S)NC(=O)Cc2ccc(Cl)cc2)cc1	n	14.9	n	n	n	n	n	n
O=[N+]([O-])c1ccc2nc(-c3ccncc3)[nH]c2c1	n	45.7	n	n	n	n	n	n
O=C1COc2ccc(C(=O)c3ccccc3)cc2CN1	x	50.0	n	n	n	n	n	n
O=C1NC(=O)/C(=C/c2ccco2)N1	n	n	n	n	n	x	x	x
Cc1cc(C)nc(SCC(=O)Nc2nc(-c3ccccc3)c(-c3ccccc3)o2)n1	n	n	n	n	n	x	x	x
CN(CC(=O)Nc1ccc(F)cc1)C(=O)c1cc([N+](=O)[O-])ccc1N1CCOCC1	n	n	n	n	n	x	x	x
O=C1OC(c2cccs2)=N/C1=C/c1ccc(-c2cccc(C(=O)O)c2)o1	n	29	n	n	n	9.5	n	15
Cc1ccc(C(=O)NC(=S)N(C)C2CCCCC2)cc1Br	n	n	n	n	n	x	x	x
COc1ccc2nc(NC(=O)CSC3=NCCS3)sc2c1	n	n	n	n	n	x	x	x
SMILES	Casp6 inh	LEDGF integ inh	ARFGAP1 inhibitor	ASAP1 inh	TDP2 absorb	IN multimer act	TRFRET interf	LEDGF integ conf
Nc1ccccc1C(O)(Cc1ccccc1)c1ccccc1 (stereo unspecified)	n	87	n	n	n	n	n	n
Cc1nn(Cc2ccc(F)cc2)c(C)c1NC(=O)c1noc2c1CCCCC2	x	40	n	n	n	n	n	n
C[C@H]1CN([C@@H](C)CO)C(=O)CCCn2cc(nn2)CO[C@H]1CN(C)C(=O)Nc1cccc(F)c1	n	x	x	x	x	x	x	x
CCCCn1c(N)c(N(CC(C)C)C(=O)CC(NC(=O)c2ccccc2Cl)c2ccccc2)c(=O)[nH]c1=O (stereo unspecified)	n	n	n	n	n	x	x	x
Cc1cc(/C=N/O)c(C)n1-c1ccc(Br)cc1	n	18	n	n	n	n	n	n
O=C(C[C@H]1CC[C@H]2[C@@H](COC[C@@H](O)CN2C(=O)Cc2ccccc2)O1)NC1CCCC1	n	x	x	x	x	x	x	x

Screens: PubChem BioAssay, several laboratories
